Measurements reported in ChEMBL document CHEMBL1134648 (J Med Chem, 2001).

Assays:
Coagulation factor X [1] = molecular target: Coagulation factor X (Homo sapiens, UniProt P00742); assay: Binding affinity against human coagulation factor X
Prothrombin = Prothrombin (Homo sapiens, UniProt P00734); assay: In vitro activity against human thrombin.
Oryctolagus cuniculus [2] = species on record: Oryctolagus cuniculus; assay: (§1) Antithrombotic efficacy in a rabbit arteriovenous shunt thrombosis model.; type: functional
Procedure, shortened: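 Test agents were given to rabbits by intravenous continuous infusion in an arterio-venous shunt thrombosis model.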

Trypsin = Trypsin (Homo sapiens, UniProt P07477+P07478+P35030); assay: In vitro activity against human trypsin.; type: protein assay
Homo sapiens [3] = species on record: Homo sapiens; assay: In vitro human activated partial thromboplastin time of the compound.; type: functional
Oryctolagus cuniculus [4] = species on record: Oryctolagus cuniculus; assay: as §1; type: functional; remark: listed apart in the source
Coagulation factor X [5] = molecular target: T1, Coagulation factor X (Oryctolagus cuniculus, UniProt O19045); assay: In vitro activity against rabbit FXa.
T1 sequence (O19045 whole entry): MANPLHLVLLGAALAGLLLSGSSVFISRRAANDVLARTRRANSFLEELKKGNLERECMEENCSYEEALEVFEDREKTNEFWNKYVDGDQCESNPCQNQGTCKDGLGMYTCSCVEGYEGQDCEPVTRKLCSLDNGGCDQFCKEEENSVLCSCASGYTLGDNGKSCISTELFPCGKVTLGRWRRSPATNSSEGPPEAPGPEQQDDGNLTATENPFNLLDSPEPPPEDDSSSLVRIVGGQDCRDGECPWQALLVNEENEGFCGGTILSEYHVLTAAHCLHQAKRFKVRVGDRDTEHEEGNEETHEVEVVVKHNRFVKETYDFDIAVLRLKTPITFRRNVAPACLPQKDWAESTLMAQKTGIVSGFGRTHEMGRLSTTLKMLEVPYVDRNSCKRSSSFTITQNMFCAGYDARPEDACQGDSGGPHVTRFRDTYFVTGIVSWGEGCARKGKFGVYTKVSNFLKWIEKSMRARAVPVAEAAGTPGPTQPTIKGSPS

Homo sapiens [6] = species on record: Homo sapiens; assay: In vitro Activated partial thromboplastin time of the compound.; type: functional
[7] = molecular target: Vitamin K-dependent protein C (Homo sapiens, UniProt P04070); assay: In vitro activity against human Activated protein C
Coagulation factor X [8] = molecular target: T1, Coagulation factor X; assay: In vitro activity against rabbit factor Xa
Plasminogen = Plasminogen (Homo sapiens, UniProt P00747); assay: In vitro activity against human plasmin
[9] = molecular target: Tissue-type plasminogen activator (Homo sapiens, UniProt P00750); assay: In vitro activity against human tissue plasminogen activator
[10] = molecular target: Urokinase-type plasminogen activator (Homo sapiens, UniProt P00749); assay: In vitro activity against human urokinase
Coagulation factor IX = Coagulation factor IX (Homo sapiens, UniProt P00740); assay: In vitro activity against human factor IXa
Plasma kallikrein = Plasma kallikrein (Homo sapiens, UniProt P03952); assay: In vitro activity against human Plasma kallikrein.; type: cell-free
Chain of Plasma kallikrein (P03952 20-390 limits assumed): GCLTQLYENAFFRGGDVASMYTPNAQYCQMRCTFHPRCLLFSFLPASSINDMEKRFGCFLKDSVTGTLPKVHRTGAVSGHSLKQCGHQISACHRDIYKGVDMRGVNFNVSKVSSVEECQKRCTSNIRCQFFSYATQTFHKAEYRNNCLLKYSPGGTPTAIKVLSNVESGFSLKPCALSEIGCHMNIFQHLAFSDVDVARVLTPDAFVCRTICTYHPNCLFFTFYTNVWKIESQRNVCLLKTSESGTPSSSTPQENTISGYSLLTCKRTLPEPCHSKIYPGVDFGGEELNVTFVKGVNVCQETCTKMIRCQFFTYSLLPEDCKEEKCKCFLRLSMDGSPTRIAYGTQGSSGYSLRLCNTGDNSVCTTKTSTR
Chain of Plasma kallikrein (P03952 391-638 limits assumed): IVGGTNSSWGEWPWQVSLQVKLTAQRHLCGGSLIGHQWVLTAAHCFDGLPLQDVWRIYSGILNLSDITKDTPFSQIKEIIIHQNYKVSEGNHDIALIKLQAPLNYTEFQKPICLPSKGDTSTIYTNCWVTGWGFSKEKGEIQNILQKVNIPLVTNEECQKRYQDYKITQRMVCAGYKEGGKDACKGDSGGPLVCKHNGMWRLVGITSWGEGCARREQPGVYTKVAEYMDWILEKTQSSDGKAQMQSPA

Chain of Coagulation factor X (Homo sapiens, UniProt P00742) (P00742 41-179 limits assumed): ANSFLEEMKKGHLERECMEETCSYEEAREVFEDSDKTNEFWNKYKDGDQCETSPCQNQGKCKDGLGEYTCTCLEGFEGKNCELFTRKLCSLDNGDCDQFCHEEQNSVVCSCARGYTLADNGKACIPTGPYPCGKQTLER
Chain of Coagulation factor X (Homo sapiens, UniProt P00742) (P00742 235-488 limits assumed): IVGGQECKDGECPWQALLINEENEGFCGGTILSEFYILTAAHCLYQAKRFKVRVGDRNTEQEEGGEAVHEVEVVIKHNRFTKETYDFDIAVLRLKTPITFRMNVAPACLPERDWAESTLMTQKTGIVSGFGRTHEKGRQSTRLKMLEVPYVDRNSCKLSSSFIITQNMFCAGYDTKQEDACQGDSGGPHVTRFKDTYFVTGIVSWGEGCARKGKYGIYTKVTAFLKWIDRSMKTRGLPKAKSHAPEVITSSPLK
Chain of Vitamin K-dependent protein C (P04070 43-197 limits assumed): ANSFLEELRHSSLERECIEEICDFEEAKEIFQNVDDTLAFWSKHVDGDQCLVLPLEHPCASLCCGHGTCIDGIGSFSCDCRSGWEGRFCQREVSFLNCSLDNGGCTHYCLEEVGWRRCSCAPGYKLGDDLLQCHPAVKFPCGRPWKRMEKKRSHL
Chain of Vitamin K-dependent protein C (P04070 212-461 limits assumed): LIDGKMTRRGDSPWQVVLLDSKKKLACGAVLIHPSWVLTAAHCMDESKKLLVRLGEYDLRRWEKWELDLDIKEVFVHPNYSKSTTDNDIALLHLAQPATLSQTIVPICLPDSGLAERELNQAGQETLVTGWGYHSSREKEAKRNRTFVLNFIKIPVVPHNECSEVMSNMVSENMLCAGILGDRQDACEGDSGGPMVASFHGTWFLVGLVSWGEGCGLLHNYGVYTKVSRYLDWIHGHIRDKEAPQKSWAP
Chain of Tissue-type plasminogen activator (P00750 whole entry): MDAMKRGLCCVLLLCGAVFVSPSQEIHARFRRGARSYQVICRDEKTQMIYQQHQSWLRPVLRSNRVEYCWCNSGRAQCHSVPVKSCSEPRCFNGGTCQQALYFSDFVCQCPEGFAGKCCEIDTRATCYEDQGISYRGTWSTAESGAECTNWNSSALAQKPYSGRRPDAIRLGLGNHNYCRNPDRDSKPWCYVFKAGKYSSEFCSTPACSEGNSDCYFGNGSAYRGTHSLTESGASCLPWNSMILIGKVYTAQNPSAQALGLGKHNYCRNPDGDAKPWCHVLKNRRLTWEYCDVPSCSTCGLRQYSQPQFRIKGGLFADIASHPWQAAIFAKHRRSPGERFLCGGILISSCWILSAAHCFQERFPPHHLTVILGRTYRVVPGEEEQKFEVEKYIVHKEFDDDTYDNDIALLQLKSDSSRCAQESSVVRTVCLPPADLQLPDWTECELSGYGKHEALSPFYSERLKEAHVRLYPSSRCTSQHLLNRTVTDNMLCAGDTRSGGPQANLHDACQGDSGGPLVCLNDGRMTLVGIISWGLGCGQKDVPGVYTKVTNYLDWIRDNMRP
Chain of Plasminogen (P00747 97-580 limits assumed): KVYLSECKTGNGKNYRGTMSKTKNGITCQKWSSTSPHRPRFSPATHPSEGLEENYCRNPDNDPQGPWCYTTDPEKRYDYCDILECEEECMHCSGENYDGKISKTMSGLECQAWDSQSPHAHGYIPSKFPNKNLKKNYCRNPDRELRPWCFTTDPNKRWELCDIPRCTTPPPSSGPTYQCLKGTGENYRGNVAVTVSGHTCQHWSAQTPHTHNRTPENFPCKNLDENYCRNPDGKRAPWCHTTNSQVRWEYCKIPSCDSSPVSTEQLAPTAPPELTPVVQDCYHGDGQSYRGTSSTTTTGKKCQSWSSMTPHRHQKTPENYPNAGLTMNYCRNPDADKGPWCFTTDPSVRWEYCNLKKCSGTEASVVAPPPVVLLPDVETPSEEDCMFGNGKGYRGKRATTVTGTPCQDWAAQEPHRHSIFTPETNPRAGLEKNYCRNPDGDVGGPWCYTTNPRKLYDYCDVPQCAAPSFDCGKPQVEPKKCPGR
Chain of Plasminogen (P00747 581-810 limits assumed): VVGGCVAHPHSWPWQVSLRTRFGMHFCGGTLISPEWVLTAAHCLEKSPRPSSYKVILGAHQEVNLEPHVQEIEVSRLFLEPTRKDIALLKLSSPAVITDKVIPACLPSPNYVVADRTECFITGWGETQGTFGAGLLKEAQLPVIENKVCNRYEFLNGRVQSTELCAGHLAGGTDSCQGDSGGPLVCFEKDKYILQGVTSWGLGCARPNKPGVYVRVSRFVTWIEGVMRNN
Chain of Coagulation factor IX (P00740 47-191 limits assumed): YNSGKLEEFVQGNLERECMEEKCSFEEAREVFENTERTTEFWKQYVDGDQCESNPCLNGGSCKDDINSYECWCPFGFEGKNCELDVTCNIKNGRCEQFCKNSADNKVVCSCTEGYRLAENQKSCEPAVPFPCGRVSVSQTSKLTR
Chain of Coagulation factor IX (P00740 227-461 limits assumed): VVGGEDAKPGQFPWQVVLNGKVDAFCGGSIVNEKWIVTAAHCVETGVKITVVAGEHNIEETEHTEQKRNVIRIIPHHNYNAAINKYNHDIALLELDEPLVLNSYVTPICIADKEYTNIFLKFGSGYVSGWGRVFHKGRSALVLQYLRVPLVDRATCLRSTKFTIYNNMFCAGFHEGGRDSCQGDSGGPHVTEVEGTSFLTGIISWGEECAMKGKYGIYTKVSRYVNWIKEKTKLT

SMILES | Ki (Coagulation factor X [1]) [nM] | Ki (Prothrombin) [nM] | Ki (Trypsin) [nM] | also measured
Cc1cc(C(=O)Nc2ncc(-c3ccccc3S(N)(=O)=O)cn2)n(-c2cccc(C(=N)N)c2)n1 | 0.041 | 7400 | 150 | ID50 (Oryctolagus cuniculus [2]): 0.03 µM/h/kg
Cc1cc(C(=O)Nc2ccc(-c3ccccc3S(C)(=O)=O)cc2F)n(-c2cccc(C(=N)N)c2)n1 | 0.02 | 230 | – | –
Cc1cc(C(=O)Nc2ccc(-c3ccccc3S(N)(=O)=O)cc2Br)n(-c2cccc(C(=N)N)c2)n1 | 0.01 | 200 | 17 | –
CS(=O)(=O)c1ccccc1-c1ccc(NC(=O)c2cc(C(F)(F)F)nn2-c2cccc(CN)c2)cc1 | 0.38 | 5800 | 100 | APTT (Homo sapiens [3]): 2.2 µM; ID50 (Oryctolagus cuniculus [2]): 2.2 µM/h/kg
N=C(N)c1cccc(-n2nc(C(F)(F)F)cc2C(=O)Nc2ncc(-c3ccccc3S(N)(=O)=O)cn2)c1 | – | – | 20 | –
N=C(N)c1cccc(-n2nccc2C(=O)Nc2ccc(-c3ccccc3S(N)(=O)=O)cc2)c1 | 0.16 | 900 | – | –
Cc1cc(C(=O)Nc2ccc(-c3ccccc3S(C)(=O)=O)cc2)n(-c2cccc(C(=N)N)c2)n1 | 0.008 | 180 | 13 | –
Cc1cc(C(=O)Nc2ccc(-c3ccccc3C(F)(F)F)cc2)n(-c2cccc(C(=N)N)c2)n1 | 0.04 | 300 | 49 | ID50 (Oryctolagus cuniculus [2]): 0.24 µM/h/kg
Cc1cc(C(=O)Nc2ccc(-c3ccccc3F)cc2)n(-c2cccc(C(=N)N)c2)n1 | 0.46 | 450 | 100 | –
N=C(N)c1cccc(-n2nc(C(F)(F)F)cc2C(=O)Nc2ccc(-c3ccccc3S(N)(=O)=O)cn2)c1 | 0.009 | 400 | 59 | –
Cc1cc(C(=O)Nc2ccc(-c3ccccc3S(N)(=O)=O)cn2)n(-c2cccc(C(=N)N)c2)n1 | 0.007 | 1400 | 59 | ID50 (Oryctolagus cuniculus [2]): 0.07 µM/h/kg
Cc1cc(C(=O)Nc2ccc(-c3ccccc3S(N)(=O)=O)cc2)n(-c2cccc(C(=N)N)c2)n1.O=C(O)C(F)(F)F | – | – | – | ID50 (Oryctolagus cuniculus [4]): 0.02 µM/h/kg; Ki (Coagulation factor X [5]): 0.03 nM; APTT (Homo sapiens [6]): 0.44 µM
CS(=O)(=O)c1ccccc1-c1ccc(NC(=O)c2cc(C(F)(F)F)nn2-c2cccc(C(=N)N)c2)cc1 | 0.008 | 70 | 4.3 | –
CS(=O)(=O)c1ccccc1-c1ccc(NC(=O)c2cc(C(F)(F)F)nn2-c2cccc(CN)c2)c(F)c1.Cl | – | – | – | Ki [7]: 1800 nM; Ki (Coagulation factor X [8]): 0.3 nM; Ki (Plasminogen): > 35000 nM; Ki [9]: > 45000 nM; ID50 (Oryctolagus cuniculus [2]): 1.1 µM/h/kg; Ki [10]: > 19000 nM; Ki (Coagulation factor IX): 2200 nM; Ki (Plasma kallikrein): 61 nM
Cc1cc(C(=O)Nc2ccc(-c3ccccc3S(C)(=O)=O)cc2F)n(-c2cccc(CN)c2)n1 | 480 | 14000 | 130 | APTT (Homo sapiens [3]): 1.1 µM; ID50 (Oryctolagus cuniculus [2]): 0.9 µM/h/kg; Ki (Coagulation factor X [5]): 1.2 nM
N=C(N)c1cccc(-n2cccc2C(=O)Nc2ccc(-c3ccccc3S(N)(=O)=O)cc2)c1 | 0.8 | 900 | – | –
N=C(N)c1cccc(-c2nocc2C(=O)Nc2ccc(-c3ccccc3S(N)(=O)=O)cc2)c1 | – | 2800 | – | –
Cc1cc(C(=O)Nc2ccc(-c3ccccc3S(N)(=O)=O)cc2F)n(-c2cccc(C(=N)N)c2)n1 | 0.005 | 210 | 4.6 | –
CS(=O)(=O)c1ccccc1-c1ccc(NC(=O)c2cc(C(F)(F)F)nn2-c2cccc(C(=N)N)c2)c(F)c1 | < 0.005 | 50 | 3.4 | –
CCCCc1cc(C(=O)Nc2ccc(-c3ccccc3S(N)(=O)=O)cc2)n(-c2cccc(C(=N)N)c2)n1.O=C(O)C(F)(F)F | 0.06 | 300 | 11 | –
NCc1cccc(-n2nc(C(F)(F)F)cc2C(=O)Nc2ccc(-c3ccccc3S(N)(=O)=O)cc2)c1 | 0.91 | 14000 | 120 | APTT (Homo sapiens [3]): 6.4 µM; ID50 (Oryctolagus cuniculus [2]): 1 µM/h/kg; Ki (Coagulation factor X [5]): 2.1 nM
Cc1cc(C(=O)Nc2ccc(-c3ccccc3S(N)(=O)=O)cc2F)n(-c2cccc(CN)c2)n1 | 1.6 | 12000 | 120 | APTT (Homo sapiens [3]): 0.92 µM; Ki (Coagulation factor X [5]): 2.2 nM
N=C(N)c1cccc(-n2nc(C(F)(F)F)cc2C(=O)Nc2ccc(-c3ccccc3S(N)(=O)=O)cc2F)c1 | < 0.005 | 120 | 4 | –
N=C(N)c1cccc(-n2nc(C(F)(F)F)cc2C(=O)Nc2ccc(-c3ccccc3S(N)(=O)=O)cc2)c1 | 0.015 | 40 | 3.9 | –
Cc1cc(C(=O)Nc2ccc(-c3ccccc3S(N)(=O)=O)cc2Cl)n(-c2cccc(C(=N)N)c2)n1 | 0.009 | 300 | 15 | –
Cc1cc(C(=O)Nc2ccc(-c3ccccc3)cc2)n(-c2cccc(C(=N)N)c2)n1 | 1.3 | 600 | 87 | –
Cc1cc(C(=O)Nc2ccc(-c3ccccc3S(C)(=O)=O)cc2)n(-c2cccc(CN)c2)n1 | 0.89 | 21000 | 220 | APTT (Homo sapiens [3]): 1.3 µM
Cc1cc(C(=O)Nc2ccc(-c3ccccc3S(N)(=O)=O)cc2)n(-c2cccc(CN)c2)n1 | 2.7 | 21000 | – | APTT (Homo sapiens [3]): 2.3 µM; Ki (Coagulation factor X [5]): 4.1 nM
NCc1cccc(-n2nc(C(F)(F)F)cc2C(=O)Nc2ccc(-c3ccccc3S(N)(=O)=O)cc2F)c1 | 0.36 | 2000 | 53 | APTT (Homo sapiens [3]): 0.91 µM; ID50 (Oryctolagus cuniculus [2]): 0.6 µM/h/kg; Ki (Coagulation factor X [5]): 1 nM
Cc1cc(C(=O)N(C)c2ccc(-c3ccccc3S(N)(=O)=O)cc2)n(-c2cccc(C(=N)N)c2)n1.O=C(O)C(F)(F)F | 11 | > 2000 | > 1600 | –
